Values after ≈ are worked out from the molar mass of the structure shown. Active and inactive are the calls of the source. The rule behind the calls is not given here. Positions of bridges follow the written chain, without caps; N, C: chain ends. Non-standard residues stand in square brackets, D forms with d. Residues, ends and D or L forms follow the SMILES beside them. *: point of attachment. Ileψ(thiazoline)Cys = CC[C@H](C)[C@H](N)C1=N[C@H](C(=O)*)CS1; dOrn = NCCC[C@@H](N)C(=O)O
What was measured:
[1] = Apparent permeability from apical to basolateral side in human Caco2 cells at 10 uM after 60 mins by LC-MS/MS analysis; assay type: ADME, cell-based; conditions: caco-2, 1 h
In short: (§1)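 Caco-2 monolayers were seeded at 1 × 10^5 cells/cm2 and differentiated for three weeks. Test article was at 10 μM (1% DMSO) in HBSS-MES pH 6.5 or HBSS-HEPES pH 7.4 and added to the donor side. Incubation ran 60 min (A→B) or 40 min (B→A), and receiver buffer was analysed by LC/MS/MS. Lucifer yellow and fluorescein checked monolayer integrity. Efflux ratio = Papp(B→A)/Papp(A→B).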

[2] = Apparent permeability from basolateral to apical side in human Caco2 cells at 10 uM after 60 mins by LC-MS/MS analysis; assay type: ADME, cell-based; conditions: caco-2, 1 h
[3] = Efflux ratio of apparent permeability in human Caco2 cells at 10 uM after 60 mins by LC-MS/MS analysis; assay type: ADME, cell-based; conditions: caco-2, 1 h; in short: as §1
Staphylococcus aureus [4] = experiment: Ratio of MBC to MIC for methicillin-resistant Staphylococcus aureus NRS123 (USA400); assay type: functional
In short: (§2)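 MBC/MIC ratio. […] MBC by plating no-growth wells onto tryptic soy agar at 37 °C for at least 18 h; taken as the concentration giving 99.9% growth inhibition.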

Staphylococcus aureus [5] = experiment: Bactericidal activity against methicillin resistant vancomycin-resistant Staphylococcus aureus VRS11a up to 18 hrs by broth microdilution assay; assay type: functional; conditions: read-out: MBC99.9
Staphylococcus aureus [6] = experiment: Potency index, ratio of vancomycin MIC to compound MIC for antibacterial activity against vancomycin-resistant Staphylococcus aureus VRS11a; assay type: functional
Staphylococcus aureus [7] = experiment: Bactericidal activity against methicillin resistant Staphylococcus aureus NRS123 (USA400) up to 18 hrs by broth microdilution assay; assay type: functional; conditions: read-out: MBC99.9
Staphylococcus aureus [8] = experiment: Antibacterial activity against methicillin-resistant Staphylococcus aureus NRS107 after 20 hrs by broth microdilution assay; assay type: functional; conditions: NRS107, 20 h
In short: (§3)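 Broth microdilution per CLSI in cation-adjusted Mueller Hinton broth. Compounds serially diluted, in triplicate. Incubation at 37 °C for at least 20 hours. MIC taken as the lowest concentration with no visible bacterial growth.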

Staphylococcus aureus [9] = experiment: Bactericidal activity against methicillin-resistant Staphylococcus aureus USA300 up to 18 hrs by broth microdilution assay; assay type: functional; conditions: USA300, 18 h, read-out: MBC99.9
Staphylococcus aureus [10] = experiment: Antibacterial activity against vancomycin-resistant Staphylococcus aureus VRS10 after 20 hrs by broth microdilution assay; assay type: functional; conditions: VRS10, 20 h; in short: as §3
Staphylococcus aureus [11] = experiment: Ratio of MBC to MIC for vancomycin-resistant Staphylococcus aureus VRS12; assay type: functional; in short: as §2
Staphylococcus aureus [12] = experiment: Bactericidal activity against methicillin-resistant Staphylococcus aureus NRS123 (USA400) at 4 times MIC after 24 hrs by time kill assay; assay type: functional, organism-based
Staphylococcus aureus [13] = experiment: Bactericidal activity against methicillin resistant vancomycin-resistant Staphylococcus aureus VRS12 up to 18 hrs by broth microdilution assay; assay type: functional; conditions: VRS12, 18 h, read-out: MBC99.9
In short: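 MBC set up from the MIC plates. Aliquots from wells with no growth spotted onto tryptic soy agar and incubated at 37 °C for at least 18 hours. MBC taken as the lowest concentration giving 99.9% inhibition of bacterial growth.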

Staphylococcus aureus [14] = experiment: Ratio of MBC to MIC for vancomycin-resistant Staphylococcus aureus VRS11a; assay type: functional; in short: as §2
Staphylococcus aureus [15] = experiment: Bactericidal activity against methicillin-resistant Staphylococcus aureus USA300 at 4 times MIC after 24 hrs by time kill assay; assay type: functional, organism-based
Mus musculus [16] = experiment: Toxicity in wounded skin area of Balb/c mouse infected with methicillin-resistant Staphylococcus aureus USA300 at 2% administered topically twice daily for 5 consecutive days measured 12 hrs post last dose; assay type: organism-based; conditions: in vivo, topical_or_ocular
In short: (§4)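 Female Balb/c mice, 8 weeks old, n=5 per group. Intradermal injection of 40 μL of 1.32×10^9 CFU/mL USA300; a wound formed by ~66 h. Treated topically with a 2% suspension in petroleum jelly twice daily for 5 days; the vehicle group served as control. Wounds excised 12 h after the last dose, homogenized in PBS and plated on mannitol salt agar; sites also observed for redness and swelling.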

Staphylococcus aureus [17] = experiment: Bactericidal activity against methicillin resistant vancomycin-resistant Staphylococcus aureus VRS10 up to 18 hrs by broth microdilution assay; assay type: functional; conditions: VRS10, 18 h, read-out: MBC99.9
Staphylococcus aureus [18] = experiment: Antibacterial activity against methicillin-resistant Staphylococcus aureus USA300 in Balb/c mouse skin infection model assessed as reduction in bacterial burden in wounded skin area at 2% administered topically twice daily for 5 consecutive days measured 12 hrs post last dose relative to control; assay type: functional; set-up: scale not given: the % may be the effect or the level left; in short: as §4
Staphylococcus aureus [19] = experiment: Ratio of MBC to MIC for methicillin-resistant Staphylococcus aureus NRS119; assay type: functional; in short: as §2
Staphylococcus aureus [20] = experiment: Ratio of MBC to MIC for methicillin-resistant Staphylococcus aureus NRS107; assay type: functional; in short: as §2
Mus musculus [21] = experiment: Induction of inflammation in Balb/c mouse infected with methicillin-resistant Staphylococcus aureus USA300 assessed as swelling around wounded skin area at 2% administered topically twice daily for 5 consecutive days measured 12 hrs post last dose; assay type: organism-based; conditions: in vivo, topical_or_ocular; in short: as §4
Staphylococcus aureus [22] = experiment: Antibacterial activity against methicillin-resistant Staphylococcus aureus NRS123 (USA400) after 20 hrs by broth microdilution assay; assay type: functional; in short: as §3
Staphylococcus aureus [23] = experiment: Antibacterial activity against vancomycin-resistant Staphylococcus aureus VRS11a after 20 hrs by broth microdilution assay; assay type: functional; in short: as §3
Staphylococcus aureus [24] = experiment: Potency index, ratio of vancomycin MIC to compound MIC for antibacterial activity against vancomycin-resistant Staphylococcus aureus VRS10; assay type: functional
Staphylococcus aureus [25] = experiment: Antibacterial activity against methicillin-resistant Staphylococcus aureus USA300 infected in Caenorhabditis elegans AU37 assessed as reduction in bacterial burden at 20 ug/ml after 18 hrs relative to control; assay type: functional; set-up: scale not given: the % may be the effect or the level left
In short: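 L4-stage C. elegans AU37 infected on USA300 lawns for 6 h and washed with M9 buffer. 25–30 worms per well exposed to 20 μg/mL for 18 h, in triplicate. Worms then lysed and plated on TSA with 5 μg/mL nalidixic acid for 17 h at 37 °C. CFU per worm expressed as % reduction versus PBS.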

J774 = experiment: Cytotoxicity against mouse J774 cells assessed as reduction in cell viability up to 16 ug/ml after 24 hrs by MTS assay; assay type: cell-based; conditions: j774, 24 h
In short: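 J774 murine macrophages were grown in DMEM with 10% FBS at 37 °C, 5% CO2. Compounds were tested at 8, 16 and 32 μg/mL in triplicate for 24 h, with a DMSO-matched control. MTS was added for 4 h and absorbance read at 490 nm. Viability is given as % of DMSO control (mean ± SD); Student t-test with Holm-Sidak test.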

[26] = Selectivity index, ratio of toxic concentration for human HRT18 cells to MIC for methicillin-resistant Staphylococcus aureus; assay type: toxicity; conditions: read-out: Selectivity Index
HRT-18 cell line = experiment: Cytotoxicity against human HRT18 cells assessed as reduction in cell viability up to 32 ug/ml after 2 hrs by MTS assay; assay type: cell-based; conditions: hrt-18, 2 h
Staphylococcus aureus [27] = experiment: Ratio of MBC to MIC for vancomycin-resistant Staphylococcus aureus VRS10; assay type: functional; in short: as §2
Staphylococcus aureus [28] = experiment: Ratio of MBC to MIC for methicillin-resistant Staphylococcus aureus USA300; assay type: functional; in short: as §2
Mus musculus [29] = experiment: Induction of inflammation in Balb/c mouse infected with methicillin-resistant Staphylococcus aureus USA300 assessed as redness around wounded skin area at 2% administered topically twice daily for 5 consecutive days measured 12 hrs post last dose relative to control; assay type: organism-based; conditions: in vivo, topical_or_ocular; in short: as §4
Staphylococcus aureus [30] = experiment: Potency index, ratio of vancomycin MIC to compound MIC for antibacterial activity against vancomycin-resistant Staphylococcus aureus VRS12; assay type: functional
Staphylococcus aureus [31] = experiment: Antibacterial activity against vancomycin-resistant Staphylococcus aureus VRS12 after 20 hrs by broth microdilution assay; assay type: functional; conditions: VRS12, 20 h; in short: as §3
Staphylococcus aureus [32] = experiment: Bactericidal activity against methicillin-resistant Staphylococcus aureus NRS119 up to 18 hrs by broth microdilution assay; assay type: functional; conditions: NRS119, 18 h, read-out: MBC99.9
Staphylococcus aureus [33] = experiment: Antibacterial activity against methicillin-resistant Staphylococcus aureus NRS123 (USA400) infected in mouse J774 cells at 16 ug/ml after 24 hrs; assay type: functional, organism-based
In short: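 J774 macrophages grown in DMEM with 10% FBS at 37 °C, 5% CO2. Infected with USA400 at MOI ~100:1 for 1 h, then washed with gentamicin 50 μg/mL. Treated in triplicate wells for 24 h, washed with gentamicin again and lysed with 0.1% Triton X-100. Lysate plated on tryptic soy agar for 18–22 h; CFU/mL counted.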

Staphylococcus aureus [34] = experiment: Antibacterial activity against methicillin-resistant Staphylococcus aureus NRS119 after 20 hrs by broth microdilution assay; assay type: functional; conditions: NRS119, 20 h; in short: as §3
[35] = target: T1, Undecaprenyl-diphosphatase (Escherichia coli (strain K12), UniProt P60932); experiment: Inhibition of Escherichia coli UPPP expressed in Escherichia coli C41(DE3) using FPP as substrate preincubated for 15 mins followed by substrate addition measured after 20 mins by malachite green assay
T1 sequence (P60932 whole entry): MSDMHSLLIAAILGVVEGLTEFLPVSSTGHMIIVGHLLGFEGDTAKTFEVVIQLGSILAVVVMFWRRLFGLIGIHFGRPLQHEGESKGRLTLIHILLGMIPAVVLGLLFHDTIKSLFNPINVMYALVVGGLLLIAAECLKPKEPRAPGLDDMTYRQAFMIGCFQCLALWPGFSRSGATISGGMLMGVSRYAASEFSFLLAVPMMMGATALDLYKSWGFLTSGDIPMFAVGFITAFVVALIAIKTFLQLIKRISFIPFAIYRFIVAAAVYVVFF

CNC(=C[N+](=O)[O-])NCCSCc1ccc(CN(C)C)o1 [RANITIDINE]
Papp [1]: 0.27 ×10⁻⁶ cm/s
Papp [2]: 1.71 ×10⁻⁶ cm/s
Ratio [3]: 6.3

CCCCCC#Cc1ccc(-c2nc(C)c(/C(C)=N/NC(=N)N)s2)cc1
Ratio (Staphylococcus aureus [4]): <=3
MBC (Staphylococcus aureus [5]): 2 µg/mL (≈ 5.44 µM)
Ratio (Staphylococcus aureus [6]): >100
MBC (Staphylococcus aureus [7]): 2 µg/mL (≈ 5.44 µM)
MIC (Staphylococcus aureus [8]): 2 µg/mL (≈ 5.44 µM)
MBC (Staphylococcus aureus [9]): 4 µg/mL (≈ 10.9 µM)
MIC (Staphylococcus aureus [10]): 2 µg/mL (≈ 5.44 µM)
Ratio (Staphylococcus aureus [11]): <=3
Activity (Staphylococcus aureus [12]): Active
MBC (Staphylococcus aureus [13]): 2 µg/mL (≈ 5.44 µM)
Ratio (Staphylococcus aureus [14]): <=3
Activity (Staphylococcus aureus [15]): Active
Activity (Mus musculus [16]): Non-Toxic
MBC (Staphylococcus aureus [17]): 2 µg/mL (≈ 5.44 µM)
Activity (Staphylococcus aureus [18]): 71%
Ratio (Staphylococcus aureus [19]): <=3
Ratio (Staphylococcus aureus [20]): <=3
Activity (Mus musculus [21]): Non-Toxic
MIC (Staphylococcus aureus [22]): 2 µg/mL (≈ 5.44 µM)
MIC (Staphylococcus aureus [23]): 1 µg/mL (≈ 2.72 µM)
Ratio (Staphylococcus aureus [24]): >100
Activity (Staphylococcus aureus [25]): 90%
Activity (J774): Non-Toxic
selectivity ratio [26]: 7 to 31
Activity (HRT-18 cell line): Non-Toxic
Ratio (Staphylococcus aureus [27]): <=3
Ratio (Staphylococcus aureus [28]): <=3
Activity (Mus musculus [29]): Non-Toxic
Ratio (Staphylococcus aureus [30]): 8
MIC (Staphylococcus aureus [31]): 2 µg/mL (≈ 5.44 µM)
MBC (Staphylococcus aureus [32]): 2 µg/mL (≈ 5.44 µM)
Activity (Staphylococcus aureus [33]): Active
MIC (Staphylococcus aureus [34]): 2 µg/mL (≈ 5.44 µM)

CC[C@H](C)[C@H](N)C1=N[C@H](C(=O)N[C@@H](CC(C)C)C(=O)N[C@H](CCC(=O)O)C(=O)N[C@H](C(=O)N[C@H]2CCCCNC(=O)[C@H](CC(N)=O)NC(=O)[C@@H](CC(=O)O)NC(=O)[C@H](Cc3cnc[nH]3)NC(=O)[C@@H](Cc3ccccc3)NC(=O)[C@H]([C@@H](C)CC)NC(=O)[C@@H](CCCN)NC2=O)[C@@H](C)CC)CS1 [BACITRACIN] ({Ileψ(thiazoline)Cys}-L[dE]IK[dOrn]I[dF]H[dD]N; lactam 4-C)
IC50 [35]: 5.6 µM

From ChEMBL document CHEMBL4196022, “Alkynyl-containing phenylthiazoles: Systemically active antibacterial agents effective against methicillin-resistant Staphylococcus aureus (MRSA)” (Eur J Med Chem, 2018)
